Assay results published in ChEMBL document CHEMBL3862011, “Neuroprotective effects of benzyloxy substituted small molecule monoamine oxidase B inhibitors in Parkinson's disease” (Bioorg Med Chem, 2016).
Calls of active or inactive are those of the source. No cut-off for these calls is given here.

Key:
PC-12 [1] = assay: Neuroprotective activity against 6-OHDA-induced apoptosis in rat PC12 cells assessed as necrotic cells at 10 uM after 24 hrs by 7-AAD/annexin V APC staining-based flow cytometric method (reference value: 0.6%); assay type: functional
PC-12 [2] = assay: Neuroprotective activity against 6-OHDA-induced apoptosis in rat PC12 cells assessed as early apoptotic cells at 20 uM after 24 hrs by 7-AAD/annexin V APC staining-based flow cytometric method (reference value: 42.1%); assay type: functional
PC-12 [3] = assay: Neuroprotective activity against rotenone-induced apoptosis in rat PC12 cells assessed as late apoptotic cells at 40 uM after 24 hrs by 7-AAD/annexin V APC staining-based flow cytometric method (reference value: 9.9%); assay type: functional
Mus musculus [4] = assay: Acute toxicity in Kunming mouse assessed as reduction in body weight at 2000 mg/kg measured for 14 days; assay type: organism-based; conditions: in vivo, 336 h
Outline: (§1)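 Kunming mice (20 ± 2 g), 10 per group, vehicle control group; fasted overnight, single oral dose in 0.5% CMC-Na suspension. Observed continuously for 4 h, intermittently to 24 h, then occasionally to day 14 for behaviour, mortality, food and water intake and body weight; sacrificed under ether on day 14.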

PC-12 [5] = assay: Neuroprotective activity against rotenone-induced apoptosis in rat PC12 cells assessed as viable cells at 5 uM after 24 hrs by 7-AAD/annexin V APC staining-based flow cytometric method (reference value: 39.3%); assay type: functional; conditions: PC-12, 24 h, read-out: Activity
PC-12 [6] = assay: Neuroprotective activity against 6-OHDA-induced apoptosis in rat PC12 cells assessed as late apoptotic cells at 40 uM after 24 hrs by 7-AAD/annexin V APC staining-based flow cytometric method (reference value: 4.4%); assay type: functional
PC-12 [7] = assay: Neuroprotective activity against rotenone-induced apoptosis in rat PC12 cells assessed as early apoptotic cells at 40 uM after 24 hrs by 7-AAD/annexin V APC staining-based flow cytometric method (reference value: 2.2%); assay type: functional
PC-12 [8] = assay: Neuroprotective activity against 6-OHDA-induced apoptosis in rat PC12 cells assessed as necrotic cells at 5 uM after 24 hrs by 7-AAD/annexin V APC staining-based flow cytometric method (reference value: 0.6%); assay type: functional
PC-12 [9] = assay: Neuroprotective activity against rotenone-induced toxicity in rat PC12 cells assessed as increase in cell viability after 24 hrs by phase-contrast microscopic method; assay type: functional, cell-based
Outline: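 PC12 cells were exposed to 5-40 μM test compound together with 40 μM 6-OHDA or 1 μM rotenone for 24 h. Viability was judged from phase-contrast images against untreated controls.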

PC-12 [10] = assay: Neuroprotective activity against rotenone-induced apoptosis in rat PC12 cells assessed as decrease in nuclear condensation at 20 uM after 24 hrs by Hoechst 33258 staining-based fluorescent inverted microscopic method; assay type: functional, cell-based
Outline: (§2)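 PC12 cells exposed to 6-OHDA or rotenone with test treatment were stained with Hoechst 33258 for 30 min, mounted on glass slides under cover slips, and examined by fluorescent inverted microscopy.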

PC-12 [11] = assay: Neuroprotective activity against rotenone-induced apoptosis in rat PC12 cells assessed as necrotic cells at 5 uM after 24 hrs by 7-AAD/annexin V APC staining-based flow cytometric method (reference value: 48.6%); assay type: functional
Mus musculus [12] = assay: Acute toxicity in Kunming mouse assessed as abnormal changes in water consumption at 2000 mg/kg measured for 14 days; assay type: organism-based; conditions: in vivo, 336 h; outline: as §1
PC-12 [13] = assay: Neuroprotective activity against rotenone-induced apoptosis in rat PC12 cells assessed as early apoptotic cells at 10 uM after 24 hrs by 7-AAD/annexin V APC staining-based flow cytometric method (reference value: 2.2%); assay type: functional
PC-12 [14] = assay: Neuroprotective activity against 6-OHDA-induced apoptosis in rat PC12 cells assessed as decrease in nuclear fragmentation at 20 uM after 24 hrs by Hoechst 33258 staining-based fluorescent inverted microscopic method; assay type: functional, cell-based; outline: as §2
PC-12 [15] = assay: Neuroprotective activity against 6-OHDA-induced toxicity in rat PC12 cells assessed as increase in cell survival preincubated for 24 hrs followed by 6-OHDA addition measured after 24 hrs by MTT assay; assay type: functional, cell-based
Outline: (§3)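 PC12 cells in RPMI-1640 with 10% FBS were seeded at 5×10^3 cells/well. After 24 h, compounds at 20 μM were added for 24 h at 37 °C, followed by 6-OHDA (40 μM) or rotenone (1 μM) for 24 h. Viability by MTT (570 nm, reference 630 nm), expressed as percent of untreated control. […] Mean ± SEM.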

PC-12 [16] = assay: Neuroprotective activity against rotenone-induced apoptosis in rat PC12 cells assessed as necrotic cells at 10 uM after 24 hrs by 7-AAD/annexin V APC staining-based flow cytometric method (reference value: 48.6%); assay type: functional
[17] = Neuroprotective activity against 6-OHDA-induced toxicity in rat PC12 cells assessed as cell survival at 20 uM preincubated for 24 hrs followed by 6-OHDA addition measured after 24 hrs by MTT assay relative to control; assay type: functional; conditions: PC-12, read-out: Survival
Outline: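 PC12 cells seeded 5×10^3/well, after 24 h given compound at 20 μM for 24 h at 37 °C, then exposed to 6-OHDA (40 μM) or rotenone (1 μM) for 24 h. […] Mean ± SEM of three independent experiments.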

PC-12 [18] = assay: Neuroprotective activity against rotenone-induced apoptosis in rat PC12 cells assessed as viable cells at 10 uM after 24 hrs by 7-AAD/annexin V APC staining-based flow cytometric method (reference value: 39.3%); assay type: functional; conditions: PC-12, 24 h, read-out: Activity
PC-12 [19] = assay: Neuroprotective activity against 6-OHDA-induced apoptosis in rat PC12 cells assessed as early apoptotic cells at 10 uM after 24 hrs by 7-AAD/annexin V APC staining-based flow cytometric method (reference value: 42.1%); assay type: functional
PC-12 [20] = assay: Neuroprotective activity against rotenone-induced apoptosis in rat PC12 cells assessed as viable cells at 40 uM after 24 hrs by 7-AAD/annexin V APC staining-based flow cytometric method (reference value: 39.3%); assay type: functional; conditions: PC-12, 24 h, read-out: Activity
[21] = Cytotoxicity against rat PC12 cells assessed as cell survival at 20 uM after 72 hrs by MTT assay relative to control; assay type: toxicity, PC-12; conditions: read-out: Survival
PC-12 [22] = assay: Neuroprotective activity against rotenone-induced reactive oxygen species accumulation in rat PC12 cells after 24 hrs by DCFH-DA probe-based flow cytometric method; assay type: functional, cell-based
Outline: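 PC12 cells were seeded at 2×10^5 cells/well in six-well plates and cultured with or without various concentrations of test samples for 24 h. After washing, they were loaded with DCFH-DA for 30 min at 37 °C in the dark, washed and harvested. DCF fluorescence read by flow cytometry (ex 488/em 525 nm), reported as mean fluorescence intensity.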

Mus musculus [23] = assay: Acute toxicity in Kunming mouse assessed as abnormal changes in food consumption at 2000 mg/kg measured for 14 days; assay type: organism-based; conditions: in vivo, 336 h; outline: as §1
PC-12 [24] = assay: Neuroprotective activity against rotenone-induced apoptosis in rat PC12 cells at 20 uM preincubated for 24 hrs followed by rotenone addition measured after 24 hrs by 7-AAD/annexin V APC staining-based flow cytometric method; assay type: functional, cell-based
PC-12 [25] = assay: Neuroprotective activity against rotenone-induced toxicity in rat PC12 cells assessed as increase in cell survival preincubated for 24 hrs followed by rotenone addition measured after 24 hrs by MTT assay; assay type: functional, cell-based; outline: as §3

O=C1CCOc2cc(OCc3ccc(F)cc3)ccc21
Activity (PC-12 [1]): 4%
Activity (PC-12 [2]): 10.8%
Activity (PC-12 [3]): 9.2%
Activity (Mus musculus [4]): Non-Toxic
viability at 5 µM (PC-12 [5]): 54.2%
Activity (PC-12 [6]): 0.2%
Activity (PC-12 [7]): 2.9%
Activity (PC-12 [8]): 3.8%
Activity (PC-12 [9]): Dose-dependent effect
Activity (PC-12 [10]): Active
Activity (PC-12 [11]): 33.2%
Activity (Mus musculus [12]): Non-Toxic
Activity (PC-12 [13]): 5%
Activity (PC-12 [14]): Active
Activity (PC-12 [15]): Dose-dependent effect
Activity (PC-12 [16]): 30.8%
viability at 20 µM [17]: 134%
viability at 10 µM (PC-12 [18]): 48%
Activity (PC-12 [19]): 22%
viability at 40 µM (PC-12 [20]): 62.1%
viability at 72 h, 20 µM [21]: 94.5%
Activity (PC-12 [22]): Dose-dependent effect
Activity (Mus musculus [23]): Non-Toxic
Activity (PC-12 [24]): Dose-dependent effect
Activity (PC-12 [25]): Dose-dependent effect
